Results on three molecules are retold here after publication PMC9298258 (Clinical Pharmacology and Therapeutics, 2021).

Data set [1] has as its system patients with RA. To be noted: cited from earlier work.
Data set [2] is described as follows: Plasma PK of tirabrutinib in two phase I studies. The format is in vivo. To be noted: human, oral.
A short description of data set [3]: Population PK model. The data set is classed as in vivo, human. Summed up:
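Plasma drug was measured by validated LC-MS/MS with an isotopically labeled internal standard (LLOQ 1.0 ng/mL). Pooled data came from healthy and RA subjects in two phase I studies. The model was two-compartment with first-order absorption, lag time and relative bioavailability, with IIV on CL/F, Vc/F and ka. Fitting used NONMEM FOCE-I. Covariates were screened on CL/F, Vc/F and ka, and bootstrap gave CIs.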

Data set [4] has as its target BTK (Homo sapiens, UniProt Q06187). Briefly: BTK occupancy test in peripheral blood mononuclear cells. The format is in vivo. Summed up:
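PBMC BTK occupancy measured by duplexed homogeneous TR-FRET, reading free and total BTK in the same well. LLOQ was 12 ng/mL; baselines below it were excluded. Study #1 used days 8 and 17, with day-8 predose as baseline. Study #2 sampled at baseline, days 1–7 and up to 120 h post-last-dose, or at PK timepoints. Covalent binding model with BTK-synthesis feedback (ksyn); NONMEM FOCE-I; bootstrap.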

The subject of data set [5] is subjects with RA. Nature of the data set: Exploratory efficacy in study #2, part B. The data set is classed as in vivo, human. To be noted: 20 mg q.d. Summed up: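 RA subjects in phase I part B were assessed at day 1 predose, week 2 and week 4. End points were plasma hsCRP and tender joint count 68 within the ACR core set. Each end point was regressed linearly against model-predicted time above 90% BTK occupancy over a 24-hour dosing interval.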

The conditions of data set [6]: cited from earlier work.
Data set [7] deals with murine collagen–induced arthritis model. To be noted: cited from earlier work.
The mark [8] stands for this setting: bootstrap (N = 1000) final model median estimate.
The mark [9] stands for this setting: final PopPK model estimate (RSE%).

The structures appear in SMILES notation.

The term half-life denotes the time needed for the level to fall by half in the phase considered. Low readings indicate rapid decline, high ones slow decline.

Chain of BTK (Q06187 whole entry): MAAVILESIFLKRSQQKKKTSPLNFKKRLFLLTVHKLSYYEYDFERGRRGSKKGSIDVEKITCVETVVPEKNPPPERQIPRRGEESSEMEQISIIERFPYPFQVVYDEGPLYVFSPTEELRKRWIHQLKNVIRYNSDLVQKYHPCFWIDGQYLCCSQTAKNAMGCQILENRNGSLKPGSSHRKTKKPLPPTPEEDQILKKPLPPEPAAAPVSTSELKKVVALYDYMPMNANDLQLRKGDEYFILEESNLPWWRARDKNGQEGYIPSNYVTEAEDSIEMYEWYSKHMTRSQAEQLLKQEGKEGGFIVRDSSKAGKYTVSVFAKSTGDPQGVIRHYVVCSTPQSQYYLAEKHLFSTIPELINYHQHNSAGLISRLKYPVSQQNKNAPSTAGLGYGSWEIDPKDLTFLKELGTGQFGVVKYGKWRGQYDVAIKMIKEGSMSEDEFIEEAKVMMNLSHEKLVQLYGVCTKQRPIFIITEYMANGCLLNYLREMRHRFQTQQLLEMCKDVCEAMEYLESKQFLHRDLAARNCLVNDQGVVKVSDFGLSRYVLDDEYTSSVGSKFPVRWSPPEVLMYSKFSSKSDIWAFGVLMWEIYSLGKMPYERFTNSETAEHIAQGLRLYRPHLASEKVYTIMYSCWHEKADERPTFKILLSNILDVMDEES

For `C[C@H]1CN(C2COC2)CCN1c1ccc(Nc2cc(-c3ccnc(N4CCn5c(cc6c5CC(C)(C)C6)C4=O)c3CO)cn(C)c2=O)nc1` [fenebrutinib], the “efficacy in moderate-to-severe RA” value in data set [1] is given as “comparable with adalimumab”. For the same molecule, the “BTK inhibition achieved by the efficacious doses” value in data set [1] (subjects with RA) is given as 90%.

For the molecule `C=CC(=O)Nc1cccc(Nc2nc(Nc3ccc(OCCOC)cc3)ncc2F)c1` [spebrutinib], the “disease markers in patients with active RA” value in data set [1] is “reduce disease markers”.

On to `CC#CC(=O)N1CC[C@@H](n2c(=O)n(-c3ccc(Oc4ccccc4)cc3)c3c(N)ncnc32)C1` [tirabrutinib, Tirabrutinib], for which the half-life in data set [2] lay within 6.2 to 7.3 h. In addition, in data set [3] (setting [8]), the Absorption lag time was 0.465 h; the “Absorption rate constant, ka” value is 0.811 h⁻¹; the “Apparent oral clearance, CL/F” value is on record as 62.5 L/h; the “Apparent oral volume, Vc/F” value is 357 L. Also, in data set [3] (setting [8]), the “IIV of CL/F” value is listed as 27.1%, the “IIV of Vc/F” value is recorded as 53.7%, the IIV of ka is listed as 89.6% and the “Influence of age on ka” value is “–1.74”. In data set [3] (setting [9]), the Absorption lag time is 0.465 (1) h; the “Absorption rate constant, ka” value is on record as 0.800 (14) h^−1; the “Apparent oral clearance, CL/F” value was 62.6 (4) L/h; the “Apparent oral volume, Vc/F” value was 357 (7) L. In addition, the IIV of ka in data set [3] (setting [9]) is 93.4 (13) %. Also, in data set [3] (final PopPK model estimate (RSE%), covariate exponent), the “Influence of age on ka” value is on record as “–1.74 (26)”. Further, the “Feedback rate constant on protein synthesis from BTK inhibition, ksyn” value in data set [4] (setting [8]) is -0.0290 h⁻¹. In data set [4] (final PK/PD model estimate (RSE%)), the “Feedback rate constant on protein synthesis from BTK inhibition, ksyn” value was −0.0301 (59) h^−1. In addition, in data set [4] (model and observed fBTK), the “BTK suppression after multiple dosing” value is given as “maintained through a 24‐hour dosing interval”. For the same molecule, in data set [5] (week 4 visit), the “change in TJC68” value is “small numerical decrease” and the “change in hsCRP levels” value is reported as “small numerical decrease”. Besides, the “effects on disease-related outcomes” value in data set [5] (exploratory efficacy analysis) is recorded as “modest effects”. Moreover, the “dose proportionality of pharmacokinetics” value in data set [6] (20-to-320 mg dose range) was “dose‐proportional”. Also, the tolerability entry in data set [6] (patients with B-cell malignancies, 20 to 480 mg q.d.) was “generally well‐tolerated”. The “absorption following oral administration” value in data set [6] (phase I dose escalation study) is on record as “rapidly absorbed”. Besides, in data set [7], the “arthritis severity and bone damage” value was “dose‐dependent inhibition”.
